The text below walks through data of ChEMBL document CHEMBL1140700, “Substituted pyrazoles as hepatoselective HMG-CoA reductase inhibitors: discovery of (3R,5R)-7-[2-(4-fluoro-phenyl)-4-isopropyl-5-(4-methyl-benzylcarbamoyl)-2H-pyrazol-3-yl]-3,5-dihydroxyheptanoic acid (PF-3052334) as a candidate for the treatment of hypercholesterolemia” (J Med Chem, 2008).

Series [1] relates to Cavia porcellus. Description: Reduction of LDL level in chow fed Hartley guinea pig serum at 10 mg/kg/day, po for 7 days relative to rosuvastatin. The class given is functional, Hartely. Also on record: scale not given: the % may be the effect or the level left. Particulars: in the assay text read “20 mg/kg/day” for “10 mg/kg/day”. An outline of the steps: (§1)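 Male Hartley guinea pigs (300–500 g) on chow diet 5025, acclimated ≥1 week; vehicle or compound suspension by daily oral gavage at 10 or 20 mpk (n = 8/group) for 7 days; sacrificed 2 h after final dose; LDL cholesterol as mean % change from vehicle group.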

Series [2] concerns Hepatocyte. Description: Inhibition of cholesterol synthesis in rat hepatocytes. Type of series: functional, cell-based. An outline of the steps:
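Frozen rat hepatocytes on collagen-coated wells, 10^5 cells/well, grown 24 h in DMEM/10% FBS/10 mM HEPES. Compound preincubation 4 h, then 1 µCi/mL 14C acetic acid for 4 h more.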

Series [3] has as its system Syrian golden hamster. Description: Inhibition of cholesterol synthesis in Golden Syrian hamster blood at 10 mg/kg, po after 4 to 6 hrs relative to control. Type of series: functional. The conditions noted are these: Mesocricetus auratus, read-out: Inhibition. An outline of the steps:
(§2)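 Hamsters on chow with 2.5% cholestyramine from 3 days prior; oral gavage of vehicle or compound (10 mpk), n = 8/group. At 2 h (2–4 h arm) or 4 h (4–6 h arm) postdose, i.p. 80 µCi 14C sodium acetate in 0.9% NaCl; euthanized 2 h later, cardiac blood, plasma saponified and extracted, 14C cholesterol counted; % change vs untreated controls.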

Series [4] has as its system Syrian golden hamster. Description: Inhibition of cholesterol synthesis in Goldern Syrian hamster blood at 10 mg/kg, po after 2 to 4 hrs relative to control. The class given is functional. The conditions noted are these: Mesocricetus auratus, read-out: Inhibition. An outline of the steps:
as §2

The test system of the next series is L6. The series can be described thus: Inhibition of cholesterol synthesis in rat L6 cells. Type of series: functional, cell-based.
The target in series [5] is T1, 3-hydroxy-3-methylglutaryl-coenzyme A reductase (Rattus norvegicus, UniProt P51639).
T1 sequence (P51639 whole entry): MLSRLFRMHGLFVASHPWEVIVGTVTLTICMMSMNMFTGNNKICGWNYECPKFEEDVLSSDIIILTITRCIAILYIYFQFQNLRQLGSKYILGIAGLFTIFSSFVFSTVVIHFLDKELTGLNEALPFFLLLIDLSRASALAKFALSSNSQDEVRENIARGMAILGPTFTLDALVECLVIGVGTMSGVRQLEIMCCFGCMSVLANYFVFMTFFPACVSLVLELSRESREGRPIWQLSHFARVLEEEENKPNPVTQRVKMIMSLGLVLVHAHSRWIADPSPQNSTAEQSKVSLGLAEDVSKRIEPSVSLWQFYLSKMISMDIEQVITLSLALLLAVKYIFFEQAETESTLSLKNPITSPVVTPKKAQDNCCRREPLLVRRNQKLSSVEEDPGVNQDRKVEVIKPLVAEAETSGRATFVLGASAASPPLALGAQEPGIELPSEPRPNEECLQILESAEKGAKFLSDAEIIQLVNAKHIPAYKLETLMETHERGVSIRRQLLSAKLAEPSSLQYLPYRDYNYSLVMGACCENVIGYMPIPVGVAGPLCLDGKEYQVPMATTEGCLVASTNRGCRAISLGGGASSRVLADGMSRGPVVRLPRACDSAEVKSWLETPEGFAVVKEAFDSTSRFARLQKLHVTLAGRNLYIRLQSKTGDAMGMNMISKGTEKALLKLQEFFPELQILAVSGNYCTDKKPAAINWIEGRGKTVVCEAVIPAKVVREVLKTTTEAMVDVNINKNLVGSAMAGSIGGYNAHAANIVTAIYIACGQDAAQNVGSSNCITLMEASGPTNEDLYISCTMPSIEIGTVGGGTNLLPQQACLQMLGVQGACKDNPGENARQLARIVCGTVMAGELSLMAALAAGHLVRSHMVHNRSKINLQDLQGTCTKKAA
Description: Inhibition of HMG-CoA reductase in Sprague-Dawley rat liver microsomes. More on the design: species or system Microsome. An outline of the steps:
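Rat liver microsomes (35 µg/mL) in 100 mM NaH2PO4, 10 mM imidazole, 10 mM EDTA, preincubated with compound in DMSO 0.5 h on ice; 14C-HMG-CoA (0.024 µCi) with 15 mM NADPH and 25 mM DTT added, 0.75 h at 37 °C. Stopped with HCl, lactonized to mevalonolactone, anion-exchange resin separation, scintillation counting; IC50 by curve fit.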

Series [6] has as its system Cavia porcellus. Description: Reduction of LDL level in po dosed Hartley guinea pig plasma after 7 days. Particulars: Hartely, 168 h. The class given is functional.
A short description of series [7]: Lipophilicity, log P of the compound. Type of series: physicochemical. The conditions noted are these: octanol/water.
The subject of series [8] is Hepatocyte. The series can be described thus: Ratio of IC50 for cholesterol synthesis in rat myocytes to rat hepatocytes. The class given is functional.
In series [9] the test system is Cavia porcellus. Description: Reduction of LDL level in chow fed Hartley guinea pig serum at 20 mg/kg/day, po for 7 days relative to rosuvastatin. More on the design: scale not given: the % may be the effect or the level left. The class given is functional, Hartely. An outline of the steps: as §1

Turning to `CC(C)c1c(C(=O)N(C)[C@H](C)c2ccccc2)nn(-c2ccc(F)cc2)c1CC[C@@H](O)C[C@@H](O)CC(=O)[O-].[Na+]`, the Activity in the series with Cavia porcellus [1] is listed as -11%. Further, the IC50 in the series on Hepatocyte [2] is 0.3 nM; in the series on L6, 1900 nM. The Percent change in cholesterol synthesis vs control at 10 mg/kg in the series on Syrian golden hamster [3] is -10%. In the series with Syrian golden hamster [4], the % change in cholesterol synthesis vs control at 10 mg/kg was -62%.

`CC[C@H](C)C(=O)O[C@H]1C[C@H](O)C=C2C=C[C@H](C)[C@H](CC[C@@H](O)C[C@@H](O)CC(=O)O)[C@H]21` [PRAVASTATIN]: the half-inhibitory concentration (IC50) was found to be 13 nM in series [5], 17 nM with Hepatocyte [2] and 7600 nM with L6. Moreover, the ED50 with Cavia porcellus [6] came to 100 mg/kg. In series [7], the LogP is -0.67. Moreover, the “Ratio IC50” value with Hepatocyte [8] stood at 450.

As to `CC(C)c1nc(N(C)S(C)(=O)=O)nc(-c2ccc(F)cc2)c1/C=C/[C@@H](O)C[C@@H](O)CC(=O)O` [ROSUVASTATIN], the half-inhibitory concentration (IC50) in series [5] is 3.1 nM; with Hepatocyte [2] it was 0.3 nM; in the series with L6 it was 250 nM. Besides, the 50% effective dose (ED50) in the series with Cavia porcellus [6] came out at 9.3 mg/kg. In addition, in the series on Cavia porcellus [9], the Activity is -42%. Besides, in the series on Hepatocyte [8], the “Ratio IC50” value worked out at 830. Moreover, the Percent change in cholesterol synthesis vs control at 10 mg/kg in the series on Syrian golden hamster [3] was -46%. In addition, in the series on Syrian golden hamster [4], the % change in cholesterol synthesis vs control at 10 mg/kg is -76%.
